Test results published in ChEMBL document CHEMBL1944598, “First synthesis and anticancer activity of novel naphthoquinone amides” (Eur J Med Chem, 2012).
Calls of active or inactive are those of the source. The calls are words filed in the database; no cut-off is given here.

Experiments:
KB = test: Cytotoxicity against human KB cells after 3 days by resazurin microplate assay; assay type: functional, cell-based
Outline: (§1)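 Log-phase cells seeded at 7×10^4 cells/mL (KB) or 9×10^4 cells/mL (MCF-7) onto compounds in 0.5% DMSO. Incubated 3 days at 37 °C, 5% CO₂, then resazurin added for 4 h. Fluorescence read at ex 530/em 590 nm. IC50 by curve fit from 6 two-fold serial dilutions. Doxorubicin positive, 0.5% DMSO negative control. Mean of three replicates ± SD.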

NCI-H187 = test: Cytotoxicity against human NCI-H187 cells after 5 days by resazurin microplate assay; assay type: functional, cell-based; details: NCI-H187, 120 h
Outline: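 Log-phase NCI-H187 cells diluted to 9×10^4 cells/mL and seeded onto compounds in 0.5% DMSO. After 5 days at 37 °C, 5% CO₂, resazurin added for 4 h. Fluorescence read at ex 530/em 590 nm. IC50 fitted from 6 two-fold serial dilutions. Doxorubicin and 0.5% DMSO controls. Mean of three replicates ± SD.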

Vero = test: Cytotoxicity against african green monkey Vero cells expressing GFP after 4 days by fluorescence assay; assay type: cell-based; details: Chlorocebus sabaeus, 96 h
Outline: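 Vero (African green monkey kidney) cells stably transfected with pEGFP-N1, kept in MEM with 10% heat-inactivated FBS, 2 mM L-glutamine, 1 mM pyruvate, geneticin. Cells seeded at 3.3 × 10⁴ cells/mL onto compounds diluted in 0.5% DMSO, 4 days at 37 °C, 5% CO₂. Bottom-read fluorescence (ex 485/em 535 nm), day-0 background subtracted. IC50 by curve fit from 6 two-fold dilutions.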

MCF7 = test: Cytotoxicity against human MCF7 cells after 3 days by resazurin microplate assay; assay type: functional, cell-based; outline: as §1
[1] = biological target: DNA topoisomerase 2-alpha (Homo sapiens) (UniProt P11388); test: Inhibition of human topoisomerase 2alpha-mediated decatenation of kinetoplast DNA at 10 uM after 1 hr using ethidium bromide by agarose gel electrophoresis analysis relative to doxorubicin
Outline: (§2)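 Doxorubicin as positive control. Stopped with Sarkosyl loading dye. Run on 1% agarose in 0.5x TBE with ethidium bromide at 50 V, imaged under UV. Decatenated and linearized kDNA used as markers.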

[2] = biological target: DNA topoisomerase 2-alpha (Homo sapiens) (UniProt P11388); test: Inhibition of human topoisomerase 2alpha-mediated decatenation of kinetoplast DNA at 20 uM after 1 hr using ethidium bromide by agarose gel electrophoresis analysis; outline: as §2
[3] = biological target: DNA topoisomerase 2-alpha (Homo sapiens) (UniProt P11388); test: Inhibition of human topoisomerase 2alpha-mediated decatenation of kinetoplast DNA at 50 uM after 1 hr using ethidium bromide by agarose gel electrophoresis analysis; outline: as §2
[4] = Homo sapiens, KB, 72 h, read-out: IC50
[5] = Homo sapiens, MCF7, 72 h, read-out: IC50

DNA topoisomerase 2-alpha (Homo sapiens), sequence (P11388 whole entry): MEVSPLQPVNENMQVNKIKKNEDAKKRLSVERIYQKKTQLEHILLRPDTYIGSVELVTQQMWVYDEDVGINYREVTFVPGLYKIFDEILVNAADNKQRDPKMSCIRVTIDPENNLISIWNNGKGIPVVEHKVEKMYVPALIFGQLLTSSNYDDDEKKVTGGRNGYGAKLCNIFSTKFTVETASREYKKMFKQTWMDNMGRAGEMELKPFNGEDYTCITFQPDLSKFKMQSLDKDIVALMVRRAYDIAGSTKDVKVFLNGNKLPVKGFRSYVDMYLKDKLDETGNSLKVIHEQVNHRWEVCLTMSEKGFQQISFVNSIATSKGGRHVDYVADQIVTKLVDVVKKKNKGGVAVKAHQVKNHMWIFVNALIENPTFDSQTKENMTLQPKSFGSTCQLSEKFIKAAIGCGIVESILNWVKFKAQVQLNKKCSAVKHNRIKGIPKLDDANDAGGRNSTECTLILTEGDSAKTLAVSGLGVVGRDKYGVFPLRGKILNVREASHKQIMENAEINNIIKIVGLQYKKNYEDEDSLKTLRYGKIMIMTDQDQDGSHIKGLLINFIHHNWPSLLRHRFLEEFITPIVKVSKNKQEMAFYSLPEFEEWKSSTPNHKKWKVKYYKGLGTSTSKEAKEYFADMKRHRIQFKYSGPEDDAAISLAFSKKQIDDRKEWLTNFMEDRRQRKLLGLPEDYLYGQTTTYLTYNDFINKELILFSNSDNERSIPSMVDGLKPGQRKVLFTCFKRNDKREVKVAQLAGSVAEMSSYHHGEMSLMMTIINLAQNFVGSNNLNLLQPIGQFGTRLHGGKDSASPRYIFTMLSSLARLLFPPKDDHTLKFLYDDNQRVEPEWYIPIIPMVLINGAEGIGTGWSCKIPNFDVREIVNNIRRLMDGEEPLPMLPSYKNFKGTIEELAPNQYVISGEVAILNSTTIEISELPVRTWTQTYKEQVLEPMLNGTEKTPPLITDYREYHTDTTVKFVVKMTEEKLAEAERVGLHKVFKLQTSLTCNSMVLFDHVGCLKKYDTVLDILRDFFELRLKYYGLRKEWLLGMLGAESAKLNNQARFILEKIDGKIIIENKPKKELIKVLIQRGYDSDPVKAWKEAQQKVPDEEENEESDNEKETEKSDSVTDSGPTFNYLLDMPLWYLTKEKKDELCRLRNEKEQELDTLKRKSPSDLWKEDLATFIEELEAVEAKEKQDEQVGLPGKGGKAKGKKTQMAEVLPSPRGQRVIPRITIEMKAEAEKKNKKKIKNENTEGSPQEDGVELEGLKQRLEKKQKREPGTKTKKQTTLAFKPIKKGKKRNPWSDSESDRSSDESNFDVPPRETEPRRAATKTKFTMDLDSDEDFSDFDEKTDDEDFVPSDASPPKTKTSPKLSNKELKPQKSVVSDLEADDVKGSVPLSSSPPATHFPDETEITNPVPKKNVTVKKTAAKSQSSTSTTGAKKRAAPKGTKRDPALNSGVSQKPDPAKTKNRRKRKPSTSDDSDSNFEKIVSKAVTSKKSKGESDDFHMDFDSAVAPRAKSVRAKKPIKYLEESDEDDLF

## CC(C)(CNC(=O)c1ccccc1)CC1=C(O)C(=O)c2ccccc2C1=O
KB; [4]
  IC50: 15.2 µM
NCI-H187
  IC50: 40.1 µM
Vero
  IC50: 50.5 µM
MCF7; [5]
  IC50: 37.1 µM

## COc1ccccc1C(=O)NCC(C)(C)CC1=C(O)C(=O)c2ccccc2C1=O
KB; [4]
  IC50: 26.3 µM
NCI-H187
  IC50: 42.9 µM
Vero
  IC50: 31.2 µM
MCF7; [5]
  IC50: 111 µM

## COc1cc(C(=O)NCC(C)(C)CC2=C(O)C(=O)c3ccccc3C2=O)c(O)c2ccccc12
KB; [4]
  IC50: 8.62 µM
[1]
  inhibition: inactive
NCI-H187
  IC50: 26 µM
Vero
  IC50: 15.8 µM
[2]
  inhibition: Active
[3]
  inhibition: Active
MCF7; [5]
  IC50: 35.6 µM

## COc1ccc(OC)c(C(=O)NCC(C)(C)CC2=C(O)C(=O)c3ccccc3C2=O)c1
KB; [4]
  IC50: 86.6 µM
NCI-H187
  IC50: 40.9 µM
Vero
  IC50: 89.1 µM
MCF7; [5]
  IC50: 99.4 µM

## COc1cccc2c1C(=O)c1c(O)c3c(c(O)c1C2=O)C[C@@](O)(C(=O)CO)C[C@@H]3O[C@H]1C[C@H](N)[C@H](O)[C@H](C)O1 [DOXORUBICIN]
KB; [4]
  IC50: 0.9 µM
NCI-H187
  IC50: 0.16 µM
Vero
  IC50: 28.8 µM

## CC(C)(CNC(=O)c1ccc2ccccc2c1)CC1=C(O)C(=O)c2ccccc2C1=O
KB; [4]
  IC50: 9 µM
[1]
  inhibition: inactive
NCI-H187
  IC50: 19.5 µM
Vero
  IC50: 46.6 µM
[3]
  inhibition: Active
MCF7; [5]
  IC50: 28.2 µM

## COC1=C(CC(C)(C)CNC(=O)c2ccccc2OC)C(=O)c2ccccc2C1=O
KB; [4]
  IC50: 33.2 µM
NCI-H187
  IC50: 34.7 µM
Vero
  IC50: 27.3 µM
MCF7; [5]
  IC50: 70.7 µM

## COC1=C(CC(C)(C)CNC(=O)c2cc(OC)ccc2OC)C(=O)c2ccccc2C1=O
KB; [4]
  IC50: 34.3 µM
NCI-H187
  IC50: 74.3 µM
Vero
  IC50: 36.2 µM
MCF7; [5]
  IC50: 57.9 µM

## COc1ccc(O)c(C(=O)NCC(C)(C)CC2=C(O)C(=O)c3ccccc3C2=O)c1
KB; kb
  IC50: Not Active
NCI-H187
  IC50: 15 µM
Vero
  IC50: 31.1 µM
MCF7; [5]
  IC50: 39.6 µM

## COC1=C(CC(C)(C)CNC(=O)c2ccc3ccccc3c2OC)C(=O)c2ccccc2C1=O
KB; [4]
  IC50: 64.1 µM
NCI-H187
  IC50: 53.2 µM
Vero
  IC50: 60.6 µM
MCF7; [5]
  IC50: 95.7 µM

## COc1cc(C(=O)NCC(C)(C)CC2=C(O)C(=O)c3ccccc3C2=O)c(OC)c2ccccc12
KB; [4]
  IC50: 47 µM
[1]
  inhibition: inactive
NCI-H187
  IC50: 19.8 µM
Vero
  IC50: 17.7 µM
[3]
  inhibition: Active
MCF7; mcf7
  IC50: Not Active

## CC(C)(CNC(=O)c1ccc2ccccc2c1O)CC1=C(O)C(=O)c2ccccc2C1=O
KB; [4]
  IC50: 26.9 µM
[1]
  inhibition: inactive
NCI-H187
  IC50: 14.4 µM
Vero
  IC50: 93.7 µM
[2]
  inhibition: Active
[3]
  inhibition: Active
MCF7; [5]
  IC50: 79.5 µM

## COc1c(C(=O)NCC(C)(C)CC2=C(O)C(=O)c3ccccc3C2=O)ccc2ccccc12
KB; [4]
  IC50: 66.9 µM
NCI-H187
  IC50: 37 µM
Vero
  IC50: 47.3 µM
MCF7; [5]
  IC50: 39.8 µM

## COC1=C(CC(C)(C)CNC(=O)c2ccc3ccccc3c2)C(=O)c2ccccc2C1=O
KB; [4]
  IC50: 34.1 µM
NCI-H187
  IC50: 25.7 µM
Vero
  IC50: 36 µM
MCF7; [5]
  IC50: 52.5 µM

## COC1=C(CC(C)(C)CNC(=O)c2ccccc2)C(=O)c2ccccc2C1=O
KB; [4]
  IC50: 117 µM
NCI-H187
  IC50: 19.1 µM
Vero
  IC50: 12.3 µM
MCF7; [5]
  IC50: 61.8 µM

## COC1=C(CC(C)(C)CNC(=O)c2cc(OC)c3ccccc3c2OC)C(=O)c2ccccc2C1=O
KB; [4]
  IC50: 41.2 µM
NCI-H187
  IC50: 19.6 µM
Vero
  IC50: 30.1 µM
MCF7; mcf7
  IC50: Not Active

## CC(C)(CNC(=O)c1ccccc1O)CC1=C(O)C(=O)c2ccccc2C1=O
KB; [4]
  IC50: 44.9 µM
[1]
  inhibition: inactive
NCI-H187
  IC50: 8.83 µM
Vero
  IC50: 32.1 µM
[3]
  inhibition: Active
MCF7; [5]
  IC50: 28.1 µM
